Source: ChEMBL document CHEMBL1255528, “Chemical investigation of drug-like compounds from the Australian tree, Neolitseadealbata” (Bioorg Med Chem Lett, 2010)
Counter-ions that a name gives are not always drawn.

Assays:
LNCaP = test: Cytotoxicity against human LNCAP cells after 72 hrs by alamar blue assay; format: functional, cell-based
Summary of the method: (§1)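 Screened across a human panel: A549 lung adenocarcinoma, HeLa cervical adenocarcinoma, MCF-7 breast, LNCaP and PC3 prostate, plus non-cancer HEK 293 embryonic kidney and NFF neonatal foreskin fibroblasts. IC50 reported as mean ± SD of two independent experiments.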

NFF [1] = test: Cytotoxicity against human NFF after 72 hrs by alamar blue assay; format: cell-based; summary of the method: as §1
A549 = test: Cytotoxicity against human A549 cells after 72 hrs by alamar blue assay; format: functional, cell-based; conditions: A549, 72 h; summary of the method: as §1
[2] = Cytotoxicity against HEK cells after 72 hrs by alamar blue assay; format: cell-based; conditions: Homo sapiens, HEK293, 72 h; summary of the method: as §1
PC-3 = test: Cytotoxicity against human PC3 cells after 72 hrs by alamar blue assay; format: functional, cell-based; conditions: PC-3, 72 h; summary of the method: as §1
MCF7 [3] = test: Cytotoxicity against human MCF7 cells after 72 hrs by alamar blue assay; format: functional, cell-based; conditions: MCF7, 72 h; summary of the method: as §1
HeLa = test: Cytotoxicity against human HeLa cells after 72 hrs by alamar blue assay; format: functional, cell-based; summary of the method: as §1
[4] = Cytotoxicity against HEK cells at 100 uM after 72 hrs by alamar blue assay; format: cell-based, HEK293; conditions: human; for cytotoxicity at 72 h, 100 µM: HEK cells, read-out: INH
Summary of the method: (§2)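 Non-cancer human cell lines, human embryonic kidney 293 (HEK 293) and neonatal foreskin fibroblasts (NFF), screened in parallel with a panel of five cancer lines. Growth inhibition is reported as percent inhibition at a single test concentration of 100.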

MCF7 [5] = test: Cytotoxicity against human MCF7 cells at 100 uM after 72 hrs by alamar blue assay; format: functional; conditions: MCF7, 72 h
Summary of the method: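 Single-concentration screen on MCF-7 breast cancer cells within the same human cell-line panel. Percent growth inhibition calculated at the one test concentration rather than as an IC50.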

[6] = (§3) Cytotoxicity against human NFF at 100 uM after 72 hrs by alamar blue assay; format: cell-based; conditions: NFF cells, read-out: INH; summary of the method: as §2
NFF [7] = test: as §3; format: cell-based; conditions: nff, 72 h, 100 µM; summary of the method: as §2

Row | SMILES | IC50 (LNCaP) [µM] | IC50 (NFF [1]) [µM] | IC50 (A549) [µM] | IC50 [2] [µM] | IC50 (PC-3) [µM] | IC50 (MCF7 [3]) [µM] | IC50 (HeLa) [µM] | cytotoxicity at 72 h, 100 µM [4] [%] | inhibition at 100 µM (MCF7 [5]) [%] | cytotoxicity at 72 h, 100 µM [6] [%] | inhibition (INH) ([4]; hek293, 72 h, 100 µM, 72 h) [%] | inhibition (INH) (NFF [7]) [%]
1 | Oc1ccc2c(c1)-c1c3c(cc4c1[C@@H](C2)NCC4)OCO3 | 13.8 | 42.6 | 28.2 | 59.7 | 23 | 27.4 | 4 |  |  |  |  | 
2 | CN1CCc2cc3c(c4c2[C@H]1Cc1ccccc1-4)OCO3 | 12.7 | 15.2 | 3.4 | 15.9 | 7.7 | 17.7 | 16.6 |  |  |  |  | 
3 | COc1cc2c(cc1O)C[C@@H]1NCCc3cc4c(c-2c31)OCO4 | 27.4 | > 100 | 16 |  | 36.4 |  | 28.1 | 55 | 52 |  |  | 
4 | COc1cc2c(cc1O)C[C@@H]1NCCc3cc(O)c(OC)c-2c31 | > 100 | > 100 | > 100 | > 100 | > 100 | > 100 | > 100 |  |  |  |  | 
5 | COc1cc2c(cc1O)C[C@H]1c3c(cc(O)c(OC)c3-2)CCN1C | > 100 | > 100 | > 100 | > 100 | > 100 | > 100 | > 100 |  |  |  |  | 
6 | COc1ccc2c(c1O)[C@H](Cc1ccc(O)cc1)NCC2 | > 100 | > 100 | > 100 | > 100 | > 100 | > 100 | > 100 |  |  |  |  | 
7 | COc1ccc2c(c1O)[C@H](Cc1ccc(O)cc1)N(C)CC2 | > 100 | > 100 | > 100 | > 100 | > 100 | > 100 | > 100 |  |  |  |  | 
8 | C[N@@+]1([O-])CCc2cc3c(c4c2[C@H]1Cc1ccccc1-4)OCO3 (stereo in doubt; 3) | > 100 |  | > 100 |  | > 100 | > 100 | > 100 | 61 |  | 83 |  | 
9 | C[N@@+]1([O-])CCc2cc3c(c4c2[C@H]1Cc1ccccc1-4)OCO3.O=C(O)C(F)(F)F (stereo in doubt; 4) |  |  |  |  |  |  |  |  |  |  | 49 | 66
10 | CC(=O)O[C@H]1C(=O)[C@@]2(C)[C@H]([C@H](OC(=O)c3ccccc3)[C@]3(O)C[C@H](OC(=O)[C@H](O)[C@@H](NC(=O)c4ccccc4)c4ccccc4)C(C)=C1C3(C)C)[C@]1(OC(C)=O)CO[C@@H]1C[C@@H]2O [PACLITAXEL] |  | 0.0047 | 0.0038 | 0.0039 |  | 0.0044 | 0.0089 |  |  |  |  | 
11 | CC[C@]1(O)C[C@H]2CN(CCc3c([nH]c4ccccc34)[C@@](C(=O)OC)(c3cc4c(cc3OC)N(C=O)[C@H]3[C@@](O)(C(=O)OC)[C@H](OC(C)=O)[C@]5(CC)C=CCN6CC[C@]43[C@@H]65)C2)C1 [VINCRISTINE SULFATE] | 0.0029 |  |  |  | 0.011 |  |  |  |  |  |  | 
